Assay outcomes as filed in PubChem BioAssay.
T cruzi growth-1 = T. cruzi intracellular proliferation inhibitors, primary screen, cell-based, beta-gal Tulahuen parasites, NIH3T3 host, luminescence; T. cruzi beta-gal in NIH3T3, GalScreen luminescence, 90 h; inhibition, % at 8.34 µM; actives 5.9% (n = 77,000);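 active = mean inhibition above about 93%, with at least 55% of replicates each passing it, limit read from the data, passing the limit was not always enough; inconclusive = only one of those two conditions holds; inactive = neither condition holds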
KDM4C inh = inhibitors of GASC-1 (KDM4C) histone demethylase, primary screen, biochemical, single concentration HTS | inhibition, % at 12.5 µM | GST-KDM4C 2-372, H3K9me3 peptide, LANCE TR-FRET | Lysine-specific demethylase 4C (Homo sapiens), Q9H3R0 | AID 720574, 2013 | actives 0.15% (n = 96,000);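 active = mean replicate inhibition above about 25%, with at least 55% of replicates also reaching it, limit read from the data, passing the limit was not always enough; inconclusive = only one of those two conditions met; inactive = neither condition met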
Target sequence (Q9H3R0 2-372 limits assumed): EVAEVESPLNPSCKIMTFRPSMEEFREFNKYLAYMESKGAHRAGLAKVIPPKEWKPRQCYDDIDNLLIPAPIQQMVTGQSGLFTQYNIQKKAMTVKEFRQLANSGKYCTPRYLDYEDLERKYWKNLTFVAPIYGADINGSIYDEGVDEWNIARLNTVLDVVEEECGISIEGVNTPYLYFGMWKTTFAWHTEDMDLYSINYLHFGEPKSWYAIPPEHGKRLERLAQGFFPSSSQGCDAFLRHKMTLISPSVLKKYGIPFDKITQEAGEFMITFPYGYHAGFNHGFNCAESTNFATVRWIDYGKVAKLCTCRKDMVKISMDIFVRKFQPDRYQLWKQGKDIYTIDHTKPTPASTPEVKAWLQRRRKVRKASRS
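Material: GST-tagged GASC-1 (JMJD2C) catalytic fragment, aa 2-372. Input: enzyme final amount 10 nM. Medium: HEPES buffer, pH 7.5, plus ascorbate. Reagent: H3K9me3 peptide substrate, Fe(II), 2-oxoglutarate. Doses: single dose. Times: reaction 30 min RT, detection step 1 h RT. Measured by: LANCE TR-FRET. Evaluation: Fall in 671/618 emission ratio as inhibition.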
IDH1 R132H inh = inhibitors of IDH1 R132H reductase, primary screen, biochemical, plate reader, single point. Isocitrate dehydrogenase [NADP] cytoplasmic (Homo sapiens), O75874. diaphorase/resazurin fluorescence, 60 min. inhibition, % at 10 µM. actives 0.18% (n = 70,000); in the data active = inhibition above about 34%; inconclusive = no clear call, values can overlap the other calls; inactive = below about 11%;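 also: 0% = DMSO and 100% = no enzyme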
Target sequence (O75874 whole entry R132H): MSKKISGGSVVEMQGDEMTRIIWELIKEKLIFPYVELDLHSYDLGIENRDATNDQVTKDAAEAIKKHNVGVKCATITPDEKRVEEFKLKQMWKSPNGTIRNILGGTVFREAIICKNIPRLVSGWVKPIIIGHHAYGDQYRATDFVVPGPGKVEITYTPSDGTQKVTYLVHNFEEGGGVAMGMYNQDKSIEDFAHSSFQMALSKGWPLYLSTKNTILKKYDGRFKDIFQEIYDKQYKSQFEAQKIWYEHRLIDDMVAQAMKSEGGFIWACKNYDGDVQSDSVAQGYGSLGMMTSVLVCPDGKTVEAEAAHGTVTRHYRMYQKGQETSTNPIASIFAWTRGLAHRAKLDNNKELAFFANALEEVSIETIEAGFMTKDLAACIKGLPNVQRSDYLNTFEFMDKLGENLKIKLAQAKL
T cruzi growth-2 = T. cruzi intracellular proliferation inhibitors, confirmation, cell-based, NIH3T3 host, beta-gal parasite, luminescence, cherry-pick; inhibition, % at 8.35 µM; T. cruzi beta-gal in NIH3T3, GalScreen luminescence, 90 h; AID 651739, 2012; actives 72% (n = 5,600); shares compounds with T cruzi growth-1;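 active = mean replicate inhibition above about 95% and at least 55% of replicates individually reaching it, limit read from the data; inconclusive = only one of the two criteria is met; inactive = neither criterion is met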
T cruzi growth-3 = inhibitors of intracellular T. cruzi replication, confirmation, NIH3T3 host cells, beta-gal parasites, cherry-pick, set 2; shares compounds with T cruzi growth-1; T. cruzi beta-gal in NIH3T3, GalScreen luminescence, 90 h; inhibition, % at 2.09 µM; actives 21% (n = 5,600);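 active = mean inhibition above about 95%, with at least 55% of replicates also reaching it, limit read from the data; inconclusive = meets just one of the two conditions; inactive = meets neither condition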;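 also: plate controls were neutral control median for no effect and positive control median for full effect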
NIH3T3 tox = cytotoxicity in mouse NIH/3T3 fibroblasts, confirmation, cytotoxicity control for T. cruzi proliferation inhibitor project, cell-based, cherry-pick, single point. AID 651742, 2012. NIH/3T3 viability, CellTiter-Glo ATP luminescence, 90 h. cytotoxicity (signal decrease), % at 8.35 µM. shares compounds with T cruzi growth-1. actives 14% (n = 5,600);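 active = mean signal decrease across replicates above about 35% based on untreated-well scatter, with enough replicates individually passing, limit read from the data; inconclusive = no rule stated though some were filed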;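 also: 0% = median of neutral control wells and 100% = median of positive control wells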
3T3 cytotox 2 = NIH/3T3 fibroblast cytotoxicity, confirmation, cytotoxicity control, cell-based, cherry-pick, single point, set 2 | inhibition, % at 24.9 µM | shares compounds with T cruzi growth-1 | NIH/3T3 viability, CellTiter-Glo ATP luminescence, 90 h | actives 56% (n = 5,600);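 active = mean loss of cell viability signal at or above a set limit, and enough replicates individually reaching it; inconclusive = meets only the mean limit or only the replicate share; inactive = meets neither condition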;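 also: 0% = median of neutral control wells and 100% = median of positive control wells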
Active calls of the source: *; ? = inconclusive; . = not tested or not shown. The full list was thinned out, with hits kept by preference.

SMILES	T cruzi growth-1	KDM4C inh	IDH1 R132H inh	T cruzi growth-2	T cruzi growth-3	NIH3T3 tox	3T3 cytotox 2
CC(=O)N(C)C[C@H]1Oc2cc(-c3ccc(F)cc3)ccc2S(=O)(=O)N([C@H](C)CO)C[C@@H]1C	42.4	-1.9	3.2	.	.	.	.
C[C@@H]1CCCCO[C@@H](CN(C)C(=O)C2CCCCC2)[C@@H](C)CN([C@H](C)CO)C(=O)c2cc(N(C)C)ccc2O1	35.3	1.0	-2.3	.	.	.	.
COc1ccc2c(=O)cc(-c3ccccc3OC)oc2c1	.	.	-6.8	.	.	.	.
C[C@@H]1CN([C@H](C)CO)C(=O)c2cc(N(C)C)ccc2O[C@@H]1CN(C)Cc1ccc(C(=O)Nc2ccccc2N)cc1	103.1*	.	.	89.8	81.3	73.9*	93.6*
CC(=O)N1[C@@H]2Cn3c(ccc(C4=CCCCC4)c3=O)[C@H]1[C@@H](C(=O)N[C@H](C)c1ccccc1)[C@@H]2CO	24.0	1.0	.	.	.	.	.
CC(C)NC(=O)Nc1ccc2c(c1)C(=O)N([C@H](C)CO)C[C@H](C)[C@H](CN(C)C(=O)Nc1ccc(F)cc1)OCCCC[C@H](C)O2	95.6*	0.3	1.9	103.7*	70.3	-1.3	-12.7
CC(=O)N(C)C[C@H]1Oc2cc(C#Cc3ccccn3)ccc2S(=O)(=O)N([C@H](C)CO)C[C@H]1C	42.3	8.0	-1.4	.	.	.	.
COC(=O)c1ccc(NC(=O)CSc2nncc3ccccc23)cc1	.	.	-0.2	.	.	.	.
C[C@H]1CN([C@@H](C)CO)C(=O)Cc2cc(NC(=O)Cn3cnnn3)ccc2O[C@@H]1CN(C)CC1CCCCC1	5.0	-1.0	3.3	.	.	.	.
CCCC#Cc1ccc([C@H]2[C@@H](CO)N3CCCCN(Cc4ccncc4)C[C@@H]23)cc1	114.7*	0.7	.	100.8*	28.2	?	70.8*
Cn1c(=O)c2c(nc(SCc3nn[nH]n3)n2Cc2ccccc2)n(C)c1=O	.	.	0.7	.	.	.	.
CC(=O)c1cccc(N(CC(=O)Nc2ccc(Br)cc2F)S(C)(=O)=O)c1	.	.	0.0	.	.	.	.
CC(=O)c1ccc(NC(=O)CSc2nc(C)cc(C)c2C#N)cc1	.	.	-0.3	.	.	.	.
CC(=O)c1cccc(NC(=O)CCN2C(=O)c3ccccc3S2(=O)=O)c1	.	.	-0.7	.	.	.	.
N#Cc1cccc(-c2ccc([C@@H]3[C@H](CO)N4CCCCN(C(=O)Nc5ccc(F)cc5)C[C@@H]34)cc2)c1	94.1	-1.1	.	.	.	.	.
C[C@H](CO)N1C[C@H](C)[C@@H](CN(C)C(=O)c2cccc(F)c2)Oc2cc(-c3ccncc3)ccc2S1(=O)=O	109.8*	-1.5	16.7	94.6	52.1	22.5	44.2*
CSc1nc2ccc(S(=O)(=O)NCCOc3ccc(Cl)cc3)cc2s1	.	.	1.2	.	.	.	.
O=C(c1ccccc1)N1CC[C@H]2[C@H](CO)Nc3ccc(-c4ccccc4F)cc3[C@H]21	108.4*	-0.1	.	97.7*	88.8	13.8	22.9
N#C[C@H]1[C@H](c2ccc(C#Cc3ccccc3F)cc2)[C@@H](CO)N1C(=O)C1CCC1	99.2*	-2.5	.	102.7*	100.9*	-5.5	5.5
COc1ccc(S(=O)(=O)Nc2ccc3c(c2)C(=O)N([C@H](C)CO)C[C@@H](C)[C@H](CN(C)Cc2ccc4c(c2)OCO4)OCCCC[C@H](C)O3)cc1	?	17.9	4.8	108.4*	50.4	5.8	105.0*
O=C(Nc1ccc(F)cc1)N1CCCCN2[C@H](CO)[C@@H](c3ccc(C#CC4CC4)cc3)[C@H]2C1	112.9*	-0.2	.	111.4*	83.7	28.0	104.6*
COc1ccc(S(=O)(=O)N(C)CC(=O)Nc2cccc(Cl)c2C)cc1C	.	.	0.5	.	.	.	.
COc1ccccc1C#Cc1ccc2c(c1)O[C@@H](CN(C)Cc1cccnc1)[C@H](C)CN([C@H](C)CO)S2(=O)=O	.	.	0.0	.	.	.	.
CO[C@H](CN(C)S(=O)(=O)c1ccc(F)cc1)[C@H](C)CN([C@H](C)CO)S(=O)(=O)c1cccc(Cl)c1	101.4*	-0.8	-0.1	88.4	.	28.8	55.3*
C[C@H](CO)N1C[C@H](C)[C@@H](CN(C)Cc2cncnc2)Oc2cc(-c3ccccc3F)ccc2S1(=O)=O	2.8	2.3	3.3	.	.	.	.
SMILES	T cruzi growth-1	KDM4C inh	IDH1 R132H inh	T cruzi growth-2	T cruzi growth-3	NIH3T3 tox	3T3 cytotox 2
Cc1ccc(S(=O)(=O)N(C)C[C@H]2Oc3ccc(NS(=O)(=O)c4ccc(Cl)cc4)cc3CC(=O)N([C@H](C)CO)C[C@H]2C)cc1	61.4	-2.4	1.0	.	.	.	.
Cc1cc(Cl)ccc1NC(=O)CSc1nnc(-c2ccc(Br)cc2)n1C	.	.	0.1	.	.	.	.
O=C1c2c(O)cc(O)cc2O[C@@H](c2ccc(O)cc2)[C@@H]1O	.	.	-0.2	.	.	.	.
C[C@@H]1CCCCO[C@H](CN(C)C(=O)Nc2ccc(F)cc2)[C@@H](C)CN([C@@H](C)CO)C(=O)c2cc(NC(=O)Nc3ccc(C(F)(F)F)cc3)ccc2O1	89.0	-2.5	.	.	.	.	.
N#C[C@H]1[C@H](c2ccc(C3=CCCCC3)cc2)[C@H](CO)N1C(=O)NC1CCCC1	.	-1.5	.	.	.	.	.
c1ccc(CCc2nn3c(COc4ccccc4)nnc3s2)cc1	.	.	-0.5	.	.	.	.
COc1ccc(NC(=O)Nc2ccc3c(c2)C(=O)N([C@@H](C)CO)C[C@H](C)[C@H](CN(C)S(=O)(=O)c2ccc(OC)cc2)OCCCC[C@@H](C)O3)cc1	43.2	0.2	.	.	.	.	.
COc1ccc(S(=O)(=O)N(C)C[C@H]2OCCCC[C@H](C)Oc3ccc(NC(=O)C4CCCCC4)cc3C(=O)N([C@H](C)CO)C[C@@H]2C)cc1	59.5	-2.3	.	.	.	.	.
O=C(CSc1nnc(-c2ccncc2)o1)c1ccc2ccccc2c1	.	.	-0.4	.	.	.	.
CN(C)CC#Cc1ccc([C@H]2[C@@H](CO)N3CCCCN(C(=O)Nc4cc(F)ccc4F)C[C@H]23)cc1	109.0*	4.7	.	95.5*	50.5	21.1	100.6*
C[C@H](CO)N1C[C@H](C)[C@H](CN(C)S(=O)(=O)c2cccs2)Oc2ncc(C#Cc3ccc(C(F)(F)F)cc3)cc2C1=O	8.5	-3.1	1.0	.	.	.	.
CCC(=O)N1CCCCN2[C@@H](CO)[C@@H](c3ccc(-c4cccc(C#N)c4)cc3)[C@@H]2C1	112.1*	0.9	.	90.5	91.7	6.9	12.7
